Test results as given in ChEMBL document CHEMBL1147441, “A new series of potent oxindole inhibitors of CDK2” (Bioorg Med Chem Lett, 2004).

What was measured:
SW480 = assay: In vitro inhibition of SW480 (human colon cancer) cell proliferation.; type: functional, cell-based
Summary of the method: (§1)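 MTT-based proliferation assay run on tumour cells. IC50 values were taken from a single experiment.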

MDA-MB-435 = assay: In vitro inhibition of MDA MB 435 (human breast cancer) cell proliferation.; type: functional, cell-based; summary of the method: as §1
[1] = molecular target: Cyclin-dependent kinase 2/cyclin E (Homo sapiens, UniProt P24941); assay: In vitro inhibition of recombinant Cyclin Dependent Kinase-2/Cyclin E.; type: protein-complex assay

SMILES | IC50 (SW480) [nM] | IC50 (MDA-MB-435) [nM] | IC50 [1] [nM]
COc1cc[nH]c1/C=C1\C(=O)Nc2ccc(F)c(C#C[C@@H](C)O)c21 | 130 | 110 | 21
COc1cc[nH]c1/C=C1\C(=O)Nc2ccc(F)c(C#C[C@@H]3C[C@@H](O)CN3)c21 | 44 | 63 | 4
CN[C@@H](C#Cc1c(F)ccc2c1/C(=C/c1[nH]ccc1OC)C(=O)N2)CO | 80 | 300 | 4
COc1cc[nH]c1/C=C1\C(=O)Nc2ccc(F)c(C#C[C@@H](NS(C)(=O)=O)[C@@H](C)O)c21 | 1180 | 2620 | 45
CN[C@H](C#Cc1c(F)ccc2c1/C(=C/c1[nH]ccc1OC)C(=O)N2)[C@@H](C)O | 140 | 358 | 7
COc1cc[nH]c1/C=C1\C(=O)Nc2ccc(F)c(C#C[C@@H](N)CO)c21 | 205 | 300 | 5
COc1cc[nH]c1/C=C1\C(=O)Nc2ccc(F)c(I)c21 | – | > 30000 | 1000
COc1cc[nH]c1/C=C1\C(=O)Nc2ccc(F)c(C#CC(O)CN)c21 (configuration not stated) | 110 | 130 | 4
CCN[C@H](C#Cc1c(F)ccc2c1/C(=C/c1[nH]ccc1OC)C(=O)N2)CO | 566 | 1160 | 21
CCN[C@H](C#Cc1c(F)ccc2c1/C(=C/c1[nH]ccc1OC)C(=O)N2)[C@@H](C)O | 549 | 1070 | 18
COc1cc[nH]c1/C=C1\C(=O)Nc2ccc(F)c(C#C[C@@H]3C[C@H](O)CN3)c21 | 90 | 110 | 5
